Results from different studies.
Each line is one published result; the experiments were not run side by side.
murD: UDP-N-acetylmuramoylalanine--D-glutamate ligase (murD, Escherichia coli K-12, UniProt P14900)
HDAC8: Histone deacetylase 8 (HDAC8, Homo sapiens, UniProt Q9BY41)
BAZ1B: Tyrosine-protein kinase BAZ1B (BAZ1B, Homo sapiens, UniProt Q9UIG0)
BRD4 BD1: Bromodomain-containing protein 4, BD1 (BRD4, Homo sapiens, UniProt O60885)

For `N#Cc1ccc(COc2ccccc2C=NNS(=O)(=O)c2cccc([N+](=O)[O-])c2)cc1`, the remaining activity was 74% (murD; enzyme activity; inhibitor; absorbance; 100 µM).
`O=c1c(O)c(-c2ccc(O)c(O)c2)oc2cc(O)cc(O)c12` gave an inhibition of 68% (HDAC8; enzyme activity; inhibitor; 10 µM).
`O=C(Nc1ccc(C=NNS(=O)(=O)c2ccc3ccccc3c2)cc1)c1ccc([N+](=O)[O-])cc1` gave a remaining activity of 81% (murD; enzyme activity; inhibitor; absorbance; 50 µM).
`O=c1c(O)c(-c2ccc(O)cc2)oc2cc(O)cc(O)c12` has an inhibition of 66.3% (HDAC8; enzyme activity; inhibitor; 10 µM).
With `C[S+]([O-])c1ccc(-c2nc(-c3ccncc3)c(-c3ccc(F)cc3)[nH]2)cc1` (centres unmarked) the ΔTm was 0.29 °C (BAZ1B; thermal stability; DSF; 10 µM).
For `NS(=O)(=O)c1ccc(Nc2nc(-c3ccc(F)cc3)c3ccccc3n2)cc1`, the remaining binding was 5% (BRD4 BD1; binding; competition with immobilised ligand; 1 µM).
For `Cc1cc2c(cc1N1C(=O)c3cccc4c(Cl)ccc(c34)C1=O)n(C)c(=O)n2C`, the ΔTm was -1 °C (BAZ1B; thermal stability; DSF; 10 µM).
For `Nc1ncnc2occ(-c3ccc(NC(=O)Nc4cc(C(F)(F)F)ccc4F)cc3)c12`, the remaining signal was 0.4% (Cyclin-dependent kinase 11B (CDK11B, Homo sapiens, UniProt P21127); cell-free assay; 20 µM).
`N#Cc1ccc(COc2ccccc2C=NNS(=O)(=O)c2ccccc2[N+](=O)[O-])cc1` gave a remaining activity of 86% (murD; enzyme activity; inhibitor; absorbance; 100 µM).
`Cc1ccc(C(=O)Nc2ccc(CN3CCN(C)CC3)c(C(F)(F)F)c2)cc1C#Cc1cnc2cccnn12` has a remaining activity of 95% (Mitogen-activated protein kinase kinase kinase 4 (MAP3K4, Homo sapiens, UniProt Q9Y6R4); enzyme activity; inhibitor; 23.5 nM).
`CC(C)[C@@H]1NC(=O)[C@@H]2CCCN2C(=O)[C@H](Cc2ccccc2)NC(=O)CSC[C@@H](C(=O)N[C@@H](Cc2ccc(O)cc2)C(N)=O)NC(=O)[C@H](Cc2c[nH]c3ccccc23)NC(=O)[C@H](CCCCN)NC(=O)[C@H](Cc2ccccc2)N(C)C(=O)[C@H](Cc2ccccc2)NC1=O` has a ΔTm of -0.27 °C (BRD4 BD1; thermal stability; DSF; 200 µM).
With `CN(C)CCN1CCN(c2nc(NCc3cccc(Cl)c3)c3cc(-c4ccc(=O)n(C)c4)ccc3n2)CC1` the ΔTm was 15 °C (BRD4 BD1; thermal stability; DSF; 250 µM).
`O=C(Cc1ccc2c(c1)OCO2)Oc1ccccc1C=NNS(=O)(=O)c1ccc2ccccc2c1` gave a remaining activity of 49% (murD; enzyme activity; inhibitor; absorbance; 100 µM).
`Cc1cnc(Nc2ccc(OCCN3CCCC3)cc2)nc1Nc1cccc(S(=O)(=O)NC(C)(C)C)c1` gave a ΔTm of 3.11 °C (Bromodomain-containing protein 4, BD2 (BRD4, Homo sapiens, UniProt O60885); thermal stability; DSF; 10 µM).
`O=[N+]([O-])c1cccc(S(=O)(=O)Oc2ccccc2C=NNS(=O)(=O)c2ccc3ccccc3c2)c1` gave a remaining activity of 70% (murD; enzyme activity; inhibitor; absorbance; 50 µM).
For `Oc1ccc(-c2nc(-c3ccncc3)c(-c3ccc(F)cc3)[nH]2)cc1`, the ΔTm was 0.55 °C (BRD4 BD1; thermal stability; DSF; 10 µM).
`CCCOc1ccc(OC)c(F)c1C(=O)c1ccc(C(=O)N[C@@H]2CNC[C@H]2NC(=O)c2ccc3[nH]ncc3c2)cc1` gave a remaining activity of -6% (cGMP-dependent protein kinase 1 (PRKG1, Homo sapiens, UniProt Q13976); enzyme activity; inhibitor; 10 µM).
